Assay outcomes (PubChem BioAssay)
ERAP1 HTS inh – blocks human ERAP1 aminopeptidase activity | Q9NZ08 | recombinant ERAP1, Leu-AMC fluorescence, 60 min | inhibition, % at 10.7 µM | 340,000 tested, 0.15% active | AID 652197;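 active = mean replicate inhibition of at least 30%, or all replicates individually reaching that 30% level; inactive = mean below 30% and not every replicate reaching it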;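 note: 0% = neutral control wells and 100% = L-leucinethiol positive control wells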
Target sequence (Q9NZ08 whole entry, looked up): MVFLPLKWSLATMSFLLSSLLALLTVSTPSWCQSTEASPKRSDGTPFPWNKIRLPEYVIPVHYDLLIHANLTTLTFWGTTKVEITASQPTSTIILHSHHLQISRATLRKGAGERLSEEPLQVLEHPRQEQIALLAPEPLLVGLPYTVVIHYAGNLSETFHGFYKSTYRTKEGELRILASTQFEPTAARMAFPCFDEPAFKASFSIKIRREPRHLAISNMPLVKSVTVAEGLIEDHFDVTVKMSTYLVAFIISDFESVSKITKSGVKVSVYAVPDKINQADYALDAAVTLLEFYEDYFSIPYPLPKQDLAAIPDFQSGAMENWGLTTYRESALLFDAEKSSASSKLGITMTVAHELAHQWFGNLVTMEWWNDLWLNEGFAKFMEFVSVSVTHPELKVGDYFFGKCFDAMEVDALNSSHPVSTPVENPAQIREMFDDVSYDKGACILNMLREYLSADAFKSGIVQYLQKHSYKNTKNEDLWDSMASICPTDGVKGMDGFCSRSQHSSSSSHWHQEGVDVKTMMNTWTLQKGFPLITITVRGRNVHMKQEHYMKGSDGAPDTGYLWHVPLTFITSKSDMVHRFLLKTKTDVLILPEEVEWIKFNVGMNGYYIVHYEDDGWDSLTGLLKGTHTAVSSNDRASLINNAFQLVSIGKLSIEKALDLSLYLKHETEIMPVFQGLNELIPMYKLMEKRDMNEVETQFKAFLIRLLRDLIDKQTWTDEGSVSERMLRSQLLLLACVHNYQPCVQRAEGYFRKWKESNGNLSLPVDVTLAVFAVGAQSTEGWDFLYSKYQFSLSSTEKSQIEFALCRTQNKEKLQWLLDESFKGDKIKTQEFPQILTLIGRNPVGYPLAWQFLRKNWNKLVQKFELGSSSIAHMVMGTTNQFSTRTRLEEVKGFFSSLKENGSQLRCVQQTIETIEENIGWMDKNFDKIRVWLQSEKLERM
Statin myotox sup – suppressors of simvastatin-induced myotoxicity in C2C12 myotubes; ATP luminescence, 48 h; scaled: DMSO 0, geranylgeraniol control 100; rescue of ATP level, % at 7.49 µM; 330,000 tested, 0.78% active;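 active = mean ATP rescue above about 67%, or every replicate alone reaching that limit, limit read from the data, passing the limit was not always enough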;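 note: myotubes were challenged with 10 µM simvastatin during compound exposure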
S100A4 MyoIIA – blocks human S100A4 binding to myosin IIA peptide. S100A4/TAMRA-MyoIIA peptide fluorescence polarization. P26447. 360,000 tested, 0.14% active. inhibition, % at 10.7 µM;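 active = mean inhibition of at least 70% across replicates, with every replicate also reaching that level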
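Material: human S100A4 monomer with TAMRA-labelled myosin IIA peptide; buffer or medium: HEPES pH 7.2 with CaCl2, KCl, NaCl, DTT, Triton; compound dosing: one concentration per compound; schedule: 5 min incubation before reading; benchmarks: neutral control DMSO, positive control TFP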
Rtt109 Vps75 – blocks Candida albicans Rtt109/Vps75 acetyltransferase activity; Q5AAJ8; 330,000 tested, 0.16% active; purified Rtt109/Vps75, ThioGlo CoA-SH fluorescence, 4 h; inhibition, % at 34.9 µM; AID 540336;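 active = inhibition of at least 50% in every replicate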
PGC1a acetyl inh – modulators of PGC1a acetylation; 350,000 tested, 0.17% active; inhibition, % at 15.6 µM; U2OS PGC1a acetylation, AlphaScreen anti-acetyl-lysine; with virally co-expressed GCN5 acetyltransferase;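 active = every replicate shows inhibition of at least 40%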;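 note: 0% = neutral control wells and 100% = positive control wells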
C2C12 COX5a inh – C2C12 myotube COX5a expression inhibition; shares compounds with PGC1a acetyl inh; C2C12 myotubes PGC-1a adenovirus, COX5a qPCR; maximal activity, %; 45 tested, under 10 active; AID 743461;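 active = fitted dose curve reaching 40% activity at or below the highest valid dose tested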
AID743468 – change in PGC-1a target gene PDK4 expression, dose response, C2C12 myotubes, RT-qPCR, cherry-pick | 45 tested, under 10 active | shares compounds with PGC1a acetyl inh | PDK4 expression increase, % at 19.5 µM | PGC-1a adenovirus, PDK4 mRNA qPCR;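 active = fitted curve reaching a 40% PDK4 expression rise at or below the top valid tested dose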
Active calls of the source: *; nt = no result shown. An excerpt weighted towards active compounds, which were near 0.98% of everything screened.

SMILES | ERAP1 HTS inh | Statin myotox sup | S100A4 MyoIIA | Rtt109 Vps75 | PGC1a acetyl inh | others
CC(=O)OC1(Cc2ccccc2)CN2CCC1c1ccccc12 (stereo not drawn) | nt | 114* | nt | 15 | -24
CCn1nc(/C=C/c2ccccc2)nc2c(=O)n(C)c(=O)nc1-2 | -4 | nt | 2 | 2 | 69* | C2C12 COX5a inh=-56;AID743468=-55
OC(COCc1ccc(Cl)cc1)CN1CC=C(c2ccccc2)CC1 (stereo not drawn) | -1 | -129 | -5 | -5 | -5
CN1CC[C@]23c4c5ccc(O)c4OC2[C@H](O)C=CC3[C@H]1C5 (stereo partly drawn) | -4 | 3 | 4 | 10 | -3
C[C@@H]1O[C@@H](O[C@H]2C[C@@H](O)[C@]3(CO)[C@H]4[C@H](O)C[C@]5(C)[C@@H](C6COC(=O)C6)CC[C@]5(O)[C@@H]4CC[C@]3(O)C2)[C@H](O)[C@H](O)[C@H]1O (stereo partly drawn) | -3 | 5 | -4 | -3 | 0
CC12CN3CN(C1)CC(c1ccccc1)(C3)C2=O | nt | 102* | nt | 0 | 0
CCN(CC)P(c1n(C)cc[n+]1C)N(CC)CC | 103* | 13 | 5 | nt | nt
C[N+](C)(C)CC1CCCC(C[N+](C)(C)C)C1=O (stereo not drawn) | 75* | nt | 4 | -17 | nt
CC=Cc1ccc2n(c1=O)C[C@H]1[C@H](CO)[C@@H](C(=O)OC)[C@@H]2N1CC1CCCC1 (mixture of isomers) | 0 | nt | -9 | nt | -5
OC(CN1CC=C(c2ccccc2)CC1)c1ccccc1 (stereo not drawn) | -3 | 84* | -1 | -5 | 2
COC(=O)C1C(OC(=O)c2ccccc2)CC2CCC1[N+]2(C)C (stereo not drawn) | 51* | nt | -1 | nt | nt
CC=Cc1ccc2n(c1=O)C[C@@H]1[C@@H](CO)[C@H](C(=O)OC)[C@H]2N1C(=O)CC1CC1 (mixture of isomers) | 2 | 11 | -1 | nt | 6
Cc1nc2ccc(Cl)cn2c1P(=S)(N1CCOCC1)N1CCOCC1 | nt | 93* | nt | -7 | -3
CN(C)C(=O)OCc1n(C)cc[n+]1C | nt | nt | nt | -3 | nt
CC(=O)c1ccc2c(c1)C1C(Cl)C(Sc3ccccc3[N+](=O)[O-])CC1C(C(=O)O)N2 (stereo not drawn) | nt | nt | nt | -1 | nt
CC=Cc1ccc2n(c1=O)C[C@H]1[C@H](CO)[C@@H](C(=O)OC)[C@@H]2N1CC1CC1 (mixture of isomers) | 0 | -7 | 7 | nt | nt
COc1ccc(OC(=O)N(C)C[C@H]2OCc3ccccc3-c3c(n(C)c4ccccc34)C(=O)N([C@@H](C)CO)C[C@@H]2C)cc1 | 1 | nt | 6 | nt | -1
